In the library only some 2% were active in any assay of this set; here they are far more common.
CDK5 inh: CDK5/p35 (human) kinase inhibition; 0.01% of 330,000 active; AID 488839; Recombinant CDK5/p35, ADP-Glo luminescence, 60 min; Q00535+Q15078; inhibition, % at 10 µM;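 active = highest replicate inhibition of at least 50% and at least 75% of replicates reaching 50%; inconclusive = only one of the two criteria met; inactive = both criteria failed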
SR-BI DiI-HDL act: activators of SR-BI mediated HDL lipid uptake. CHO ldlA[mSR-BI] cells, DiI-HDL uptake fluorescence, 3 h; 100 = double the neutral-control signal. 0.096% of 320,000 active. activation, % at 12.5 µM. AID 504775;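 active = mean replicate activation of at least 60% and every replicate at or above 60%; inconclusive = mean or all-replicate condition met, but not both; inactive = mean below 60% and not all replicates reaching 60%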
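Test system: SR-BI-overexpressing, LDLR-lacking CHO cells. Measured by: DiI fluorescence, bottom read. Medium: Ham's F12 with 0.5% BSA, HEPES 25 mM, pH 7.4. Timing: 3 h uptake period with compound, 37 °C.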
dFosB act-1: activators of mouse delta FosB homodimer | P13346 | purified delta FosB, TAMRA-CDK5 oligo fluorescence polarization; percent of positive-control signal above neutral wells | activation, % at 25 µM | 0.99% of 340,000 active;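 active = mean activation above about 17%, with every replicate also reaching it, limit read from the data, passing the limit was not always enough; inconclusive = only one of the two conditions met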
SR-BI HDL uptake: blocks mouse SR-BI lipid uptake from DiI-HDL; Q61009; ldlA[mSR-BI] CHO cells, DiI-HDL uptake fluorescence, 3 h; inhibition, % at 12.5 µM; 0.96% of 320,000 active;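 active = mean replicate inhibition of at least 70% and a set share of replicates each scoring 70 or more; inconclusive = meets just one of the two criteria; inactive = fails both criteria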
Target sequence (Q61009 whole entry, looked up): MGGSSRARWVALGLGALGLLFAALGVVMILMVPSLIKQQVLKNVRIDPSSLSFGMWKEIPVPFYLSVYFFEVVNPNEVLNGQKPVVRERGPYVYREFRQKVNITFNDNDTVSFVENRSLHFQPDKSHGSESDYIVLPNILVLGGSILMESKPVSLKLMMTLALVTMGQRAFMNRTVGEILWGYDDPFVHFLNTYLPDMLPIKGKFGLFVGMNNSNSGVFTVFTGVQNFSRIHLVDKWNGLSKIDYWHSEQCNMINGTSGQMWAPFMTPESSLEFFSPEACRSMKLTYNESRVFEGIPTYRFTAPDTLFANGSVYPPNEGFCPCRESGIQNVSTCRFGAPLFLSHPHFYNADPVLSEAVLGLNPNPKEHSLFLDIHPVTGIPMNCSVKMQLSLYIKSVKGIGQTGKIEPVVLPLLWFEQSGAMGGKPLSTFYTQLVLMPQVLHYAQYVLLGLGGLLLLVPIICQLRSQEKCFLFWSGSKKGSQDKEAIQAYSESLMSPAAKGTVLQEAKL
dFosB act-2: activators of mouse delta FosB homodimer DNA binding; shares compounds with dFosB act-1; purified delta FosB, TAMRA-CDK5 oligo fluorescence polarization; normalised: neutral wells 0, positive control 100; activation, % at 24.9 µM; 2,400 tested, under 10 active; AID 588690;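 active = highest replicate activation at or above 34% and every replicate reaching that threshold; inconclusive = meets only one of the two criteria; inactive = meets neither criterion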;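 note: higher polarization means more probe DNA bound by delta FosB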
Large screens that a line does not name were inactive (follow-up assays come after a bar, where shown).

Cn1nc(C(=O)Nc2ccc(Cl)cc2)cc1C(=O)Nc1ccc(Cl)cc1	none (no result: SR-BI DiI-HDL act, SR-BI HDL uptake)
O=C(CN(Cc1ccc(Cl)cc1)C(=O)CN1C(=O)COc2ccccc21)NC1CCCC1	dFosB act-1 29 (no result: SR-BI DiI-HDL act, SR-BI HDL uptake) | dFosB act-2 inactive
COc1cccc(C(=O)N=c2sc3cc(S(C)(=O)=O)ccc3n2C)c1	dFosB act-1 27 | dFosB act-2 inactive
COc1cc(CCN2C(=O)c3cccc4cccc(c34)C2=O)c(S(=O)(=O)NCCCO)cc1OC	dFosB act-1 20 | dFosB act-2 inactive
COc1cccc(-c2ccc(NC(=O)C3CCCN(CCCn4nc(C)cc4C)C3)cc2)c1 (stereo not drawn)	dFosB act-1 27 | dFosB act-2 inactive
CS(=O)(=O)c1cccc(C(=O)Nc2ccc(-c3nc4ccccc4[nH]3)cc2)c1	dFosB act-1 37 | dFosB act-2 inactive
O=C(Nc1ccc(F)cc1)Nc1nnc(Cc2ccccc2F)s1	dFosB act-1 21 | dFosB act-2 inactive
CN(C)C(=O)c1ccc(-c2nnc(OCc3nc4ccccc4n3C)c3ccccc23)cc1	none (no result: SR-BI DiI-HDL act, SR-BI HDL uptake)
COc1ccc(N2CCN(C(=O)COC(=O)CCOc3ccc(C(C)(C)C)cc3)CC2)cc1	none
COc1ccc(C(=O)NCCNc2nc3cc(C)c(C)cc3cc2C)cc1	dFosB act-1 25 | dFosB act-2 inactive
NS(=O)(=O)c1ccc(NC(=O)CSc2nc3c(cnn3-c3ccccn3)c(=O)[nH]2)cc1	none
CCOc1ccc(Cc2c(C)[nH]c3ccc(C(=O)O)cc3c2=S)cc1	none
COc1cc(OC)cc(C(=O)NC(C(=O)NNC(=O)c2ccc(C)cc2)C(C)C)c1 (stereo not drawn)	none
O=C(O)c1ccccc1Cc1ccc2c(c1)CCCC2	SR-BI DiI-HDL act inconclusive
CN(c1ccccc1)S(=O)(=O)c1ccc(Cl)c(C(=O)Nc2ccc(-c3nc4ccccc4[nH]3)cc2)c1	dFosB act-1 44 | dFosB act-2 inactive
COc1ccc(C)cc1Nc1nc(N)c2ccccc2n1	dFosB act-1 27 | dFosB act-2 inactive
CN(C)CCSc1nc(N)c2c3c(sc2n1)CN(C)CC3	dFosB act-1 25 | dFosB act-2 inactive
O=C(Nc1ccc(Cl)cc1)Nc1nnc(CSCc2ccc(Cl)cc2)s1	dFosB act-1 19 | dFosB act-2 inactive
c1ccc(CNc2nc(-c3cccs3)nc3ccccc23)cc1	dFosB act-1 17 | dFosB act-2 inactive
Cc1cc(NC(=O)CSc2nnc(NCc3ccccc3)s2)no1	dFosB act-1 22 (no result: SR-BI DiI-HDL act, SR-BI HDL uptake) | dFosB act-2 inactive
CCn1c(COc2ccccc2OC)nnc1SCC(=O)NC1CCCC1	none
COc1ccc(/C=C(/C#N)C(=O)Nc2ccccc2C)cc1C(=O)O	none
CCC(C)c1ccc(S(=O)(=O)N2CCN(S(=O)(=O)c3ccc(NC(C)=O)cc3)CC2)cc1 (stereo not drawn)	dFosB act-1 80 (no result: SR-BI DiI-HDL act, SR-BI HDL uptake) | dFosB act-2 inactive
CCN1CCN(S(=O)(=O)c2ccc(Cl)c(C(=O)NC(C)c3ccccc3Cl)c2)CC1 (stereo not drawn)	none
COc1cc2c3nnc(-c4ccc(F)cc4)c-3cn(Cc3cccc(C)c3)c2cc1OC	dFosB act-1 41 | dFosB act-2 inactive
O=C(NNc1ccccc1[N+](=O)[O-])Nc1ccc(Cl)c(Cl)c1	dFosB act-1 29 | dFosB act-2 inactive
Nc1cc(C(=O)N/N=C/c2cccc([N+](=O)[O-])c2)n[nH]c1=O	dFosB act-1 18 | dFosB act-2 inactive
CCOC(=O)CSc1nc(C)cc(C)n1	dFosB act-1 16 | dFosB act-2 inactive
COc1ccc(Nc2nc(Nc3ccc(OC)cc3)nc(SC3=NCCS3)n2)cc1	dFosB act-1 37 | dFosB act-2 inactive
O=[N+]([O-])c1ccc(COc2cccc(CN3CCOCC3)c2)cc1	none
CCN(CC(=O)NCc1ccc(Cl)cc1)C(=O)CN1C(=O)NC(CC)(c2ccccc2)C1=O (stereo not drawn)	none
NS(=O)(=O)c1cccc(NC(=O)c2cccc(N3C(=O)c4ccccc4C3=O)c2)c1	none
CCCCCCC(=O)Nc1ccc(C(=O)N/N=C/c2cccnc2)cc1	SR-BI HDL uptake inconclusive
CCOc1cccc(-c2nc3c(s2)CCc2onc(-c4cccc([N+](=O)[O-])c4)c2-3)c1	none
Cc1ccc(NC(=O)CN2C(=O)N/C(=C/c3ccc4c(c3)OCCO4)C2=O)cc1	dFosB act-1 48 | dFosB act-2 inactive
COc1cc(C2Nc3cccc4cccc(c34)N2)ccc1OC(C)=O	none
COc1ccc(NC(=O)Nc2cc(C(=O)O)ccc2N2CC3CC(C2)c2cccc(=O)n2C3)c(OC)c1 (stereo not drawn)	none
O=S(=O)(Nc1cccc(S(=O)(=O)N2CCCC2)c1)c1ccccc1F	none
O=C(NCCO)C1CCN(C(=O)c2ccc(-c3ccccc3)cc2)CC1	none
